Screens (PubChem)
Shown are actives, neighbours in structure and some others; about 8.9% of the full set was active somewhere.
Lmaj promast – reduces viability of Leishmania major promastigotes; resazurin fluorescence viability; inhibition, % at 10 µM; 9% of 200,000 active; in the data active means inhibition above about 50%;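 further: promastigotes grown with compound for 44 hours at 28 °C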
Dynein cargo inh – dynein cargo transport inhibition. 3617.4 mouse cells, GR-EGFP nuclear translocation imaging; test concentration mostly 20 µM; stimulated with dexamethasone, 1 µM; hits give low values. z-score, hits read low. 0.47% of 220,000 active. AID 1381;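 active means plate z-score of nuclear minus cytoplasmic receptor signal below a set negative limit, without overly bright fluorescence or cell loss, cut at about -3.5 in these data, passing the limit was not always enough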;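 further: z-score of nuclear minus cytoplasmic ring GR-EGFP intensity difference per well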
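medium = tetracycline-free induction medium containing charcoal-stripped FBS | probe or stimulus = dexamethasone, 1.0 µM final | timing = 48 h induction, then 1 h compound, then 30 min agonist, 37 °C | detection = automated 10x imaging of fixed Hoechst-stained cells | read-out basis = nuclear versus cytoplasmic GR-EGFP signal, averaged per well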
HSV replic up – increases HSV replication in cells | maximum fold increase | HSV replication augmentation in cells, fold increase | 0.005% of 220,000 active; in the data active means maximum fold increase above about 1.5; inconclusive means no clear call, values can overlap the other calls; tested in PC3 cells
b-catenin transl – modulators of beta-catenin nuclear translocation | 0.3% of 190,000 active | AID 1665 | nuclear translocation activity, % at 5 µM | HeLa beta-catenin nuclear translocation, immunofluorescence imaging;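 active means nuclear translocation activity above 50% at 5 µM, with a well cell count of 50 or more; inconclusive means wells under 50 cells across six images, flagged as toxic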;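 further: per-cell ratio of nuclear to cytoplasmic median beta-catenin stain intensity; plate controls were DMSO negative control for no effect and GSK-3 inhibitor IX positive control for full effect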
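Signal – beta-catenin immunofluorescence imaging with DAPI · Test system – human HeLa cell line · Dosing – 5 µM primary single dose, 0.1% DMSO, 0.02–20 µM confirmation series · Measure – % activation, nuclear-to-cytoplasmic median beta-catenin signal ratio per cell · Incubation – 24 h compound exposure at 37°C, 5% CO2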
MT stabilizer – microtubule stabilization, imaging screen; HeLa tubulin immunostaining HCS, 24 h; share of cells brighter than vehicle mean+2SD; 0.83% of 200,000 active; % tubulin-high responders, % at 10 µM;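 active means plate Z-score above 3 for both tubulin-high and condensed-nucleus cell shares, with cell loss under 80%, at 10 µM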;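 further: anti alpha tubulin signal scored within the nucleus-defined area of each cell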
An asterisk follows results filed as active; i = inactive; ? = inconclusive; · = no result given.

SMILES	Lmaj promast	Dynein cargo inh	HSV replic up	b-catenin transl	MT stabilizer
C=CCn1c(O)c(C=NCCCOc2ccc(CC)cc2)c(=O)[nH]c1=S	5.7	-1.46	i	-0.5	3.1
COC(=O)C1=Nc2ccccc2/C1=C\c1c(O)n(-c2ccc(OC)cc2)c(=O)[nH]c1=O	-2.8	-0.666	i	1.0	2.3
CC(C)CCn1c(=O)c(C(=O)Nc2ccccc2S(N)(=O)=O)c(O)c2ccccc21	99.7*	-0.554	i	2.2	1.4
c1ccc(-c2ccc(-c3n(-c4ccccn4)c4ccccc4[n+]3-c3ccccn3)cc2)cc1	88.4*	1.45	i	0.0	3.7
O=C1NC(=O)C(=Cc2ccc(Oc3ccc([N+](=O)[O-])cc3)cc2)C(=O)N1	10.4	0.314	i	0.2	2.3
N#CC1=C(N)Oc2c(c(=O)sc3ccccc23)C1c1cccnc1 (centres undefined)	81.1*	-0.753	i	9.3	10.1
O=C(O)CCn1cc(C=C2C(=O)NC(=S)NC2=O)c(-c2ccccc2)n1	-2.8	-0.331	i	-0.4	3.4
Clc1ccc(COC(Cn2ccnc2)c2ccc(Cl)cc2Cl)c(Cl)c1 (centres undefined)	98.9*	0.451	i	0.5	4.2
CC(=O)Nc1ccc(OC(=O)N2CCCCC2)cc1	-5.5	-0.422	i	1.5	2.1
CCN(CC)CCCNC(=O)c1c(O)c2ccccc2n(Cc2ccccc2)c1=O	100.1*	9.29	i	-1.2	3.4
O[C@@H]1CCCC[C@H]1N1CCC(c2ccccc2)CC1	64.7*	0.384	i	-1.8	2.9
CCN1C(=O)NC(=O)/C(=C/c2cc(C)n(-c3sc(C)c(C)c3C#N)c2C)C1=O	-0.1	0.301	i	-1.2	2.8
Cc1ccsc1C(=O)C1CCCN(Cc2cccc(-n3cccn3)c2)C1 (centres undefined)	57.6*	-1.49	i	-2.2	2.8
CN(CC(=O)Nc1ccccc1-c1ccccc1)C1CCCCC1	10.6	-0.477	i	5.1	3.6
CCCCc1nc(N2CCNCC2)c(C#N)c2c1CSC(C)(C)C2	97.2*	-2.81	·	-1.3	3.6
CN1C(=O)C(=Cc2ccccc2OCc2ccc(C(=O)O)cc2)C(=O)N(C)C1=O	-8.7	1.86	i	0.8	1.0
O=C1NC(=O)N(CCC2=CCCCC2)C(=O)/C1=C\c1cccs1	55.0*	-0.777	i	-1.2	2.5
CCN(C(=O)Oc1ccccc1)c1ccc(C(O)(C(=O)OC)C(F)(F)F)cc1 (centres undefined)	99.4*	0.392	i	-1.9	1.8
CCOC(=O)N(C)c1ccc(C(O)(C(=O)OCC)C(F)(F)F)cc1 (centres undefined)	98.7*	-0.277	i	-0.3	3.2
CCOC(=O)N(CC)c1ccc(C(O)(C(=O)OCC)C(F)(F)F)cc1 (centres undefined)	98.3*	0.437	i	-7.1	2.6
O=c1[nH]c(=O)n(-c2ccccc2)c(O)c1/C=C1/C(c2ccccc2)=Nc2ccccc21	78.8*	0.507	i	79.5*	30.9*
COc1cc(C(=O)Nc2ccc(Br)cc2C(=O)c2ccccc2Cl)cc(OC)c1OC	50.9*	-0.733	i	4.7	3.9
N#CCCn1cc(C(=O)Nc2ccccc2Cl)c(-c2ccc([N+](=O)[O-])cc2)n1	9.7	1.1	i	-0.6	3.9
CNC(C)Cc1ccccc1Sc1ccc(O)cc1 (centres undefined)	100.4*	1.77	i	-1.0	2.6
COc1ccc(OC)c(-n2c(O)c(/C=C3\C(C)=Nc4ccccc43)c(=O)[nH]c2=O)c1	·	-0.604	i	-0.6	·
SMILES	Lmaj promast	Dynein cargo inh	HSV replic up	b-catenin transl	MT stabilizer
COc1ccc(C=C2C(=O)N(C)C(=O)N(C)C2=O)cc1COc1ccc(NC(C)=O)cc1	·	-0.727	i	0.1	·
Cn1c(O)c(C=NC2CCN(Cc3ccccc3)CC2)c(=O)[nH]c1=O	·	0.43	i	0.5	·
COc1ccc(OCC#CCN2CCCCCC2)cc1	85.4*	0.898	i	-6.0	5.1
c1ccc(C(OCCN2CCNCC2)c2ccccc2)cc1	100.2*	-0.452	i	5.3	3.6
FC(F)(F)c1cccc(-n2nnnc2C2(N3CCOCC3)CCCCC2)c1	83.7*	1.59	i	2.3	3.0
CN(Cc1ccccc1)C(=C(Cl)Cl)/C(=C1/NCCN1Cc1ccc(Cl)nc1)[N+](=O)[O-]	5.9	0.0529	i	·	1.1
CCOC(=O)C(O)(c1ccc(NC(=S)NC(=O)c2ccc(Cl)cc2Cl)cc1)C(F)(F)F (centres undefined)	66.9*	-0.95	i	-1.4	4.6
Cn1c(O)c(C=NCc2cccs2)c(=O)n(C)c1=O	-3.7	-0.51	i	-4.5	2.2
COc1cccc(C2(O)CCN(Cc3ccncc3)CC2)c1	91.8*	-0.682	i	0.1	2.4
COC(=O)C(O)(c1ccc(NC(=S)NC(=O)c2ccc(Cl)cc2Cl)cc1)C(F)(F)F (centres undefined)	42.1	0.0788	i	-3.1	2.3
O=c1[nH]c(=O)n(C2CCCCCC2)c(O)c1C=NC1CCN(Cc2ccccc2)CC1	89.1*	-0.467	i	-3.3	1.8
C(#CCN1CCCCC1)COCc1ccccc1	89.5*	1.98	i	-1.7	1.9
COc1ccc(-c2nn(CCC#N)cc2C(=O)Nc2ccccc2Br)cc1[N+](=O)[O-]	·	0.143	i	0.6	·
CCOC(=O)c1c(N)n(Cc2ccco2)c2nc3ccccc3nc12	47.6	-0.834	?	-5.0	1.3
CC(=O)Nc1ccc([As](=O)(O)c2ccc([N+](=O)[O-])cc2)cc1	·	-0.361	i	0.7	·
O=C(Nc1nccs1)C(Cl)(Cl)Cl	-2.3	0.525	i	1.1	2.0
CCOC(=O)C1=C(N)Oc2cc(C)oc(=O)c2C12C(=O)N1c3c(cccc32)C(C)=CC1(C)C (centres undefined)	4.0	2.62	i	4.0	3.4
N[C@@H](Cc1c[nH]c2ccccc12)c1nnc(SCc2ccc(Cl)cc2)o1	0.2	0.0542	i	-4.5	2.0
C=C1C(=O)O[C@@H]2C[C@@H](C)[C@@H]3C=CC(=O)[C@@]3(C)[C@@H](O)[C@H]12	·	-3.63*	i	5.3	·
COCC(C)OC(=O)c1c(N)n(Cc2ccco2)c2nc3ccccc3nc12 (centres undefined)	95.2*	-0.702	?	-8.7	2.8
Cn1c(O)c(/C=N/c2ncccn2)c(=O)n(C)c1=O	78.0*	-0.12	i	3.8	2.3
CC(C(=O)Nc1ccc(Br)cc1C(=O)c1ccccc1)N1CCOCC1 (centres undefined)	98.6*	0.276	i	·	1.1
COC(=O)C(O)(c1ccc(N(C)C(=O)OC(C)C)cc1)C(F)(F)F (centres undefined)	91.8*	0.14	i	·	2.7
COc1ccc(-n2c(/C=C/c3ccc4c(c3)OCO4)nc3ccccc3c2=O)cc1	18.6	-0.308	i	0.7	2.0
C(#CCN1CCOCC1)COC/C=C/c1ccccc1	0.8	0.791	i	-4.9	13.1
